Data as given in ChEMBL document CHEMBL3102735, “Enhancing the pharmacodynamic profile of a class of selective COX-2 inhibiting nitric oxide donors” (Bioorg Med Chem, 2014).
Converted amounts (≈) assume the structure as drawn. The source made the active and inactive calls. No cut-off for these calls is given here.

What was measured:
[1] = biological target: T1, Prostaglandin G/H synthase 1 (Mus musculus) (UniProt P22437); assay: Inhibition of COX-1 in mouse J774 cells using arachidonic acid as substrate assessed as inhibition of prostaglandin E2 production at 10 uM preincubated for 15 mins followed by substrate addition measured after 30 mins by RIA; format: cell-based
T1 sequence (whole entry): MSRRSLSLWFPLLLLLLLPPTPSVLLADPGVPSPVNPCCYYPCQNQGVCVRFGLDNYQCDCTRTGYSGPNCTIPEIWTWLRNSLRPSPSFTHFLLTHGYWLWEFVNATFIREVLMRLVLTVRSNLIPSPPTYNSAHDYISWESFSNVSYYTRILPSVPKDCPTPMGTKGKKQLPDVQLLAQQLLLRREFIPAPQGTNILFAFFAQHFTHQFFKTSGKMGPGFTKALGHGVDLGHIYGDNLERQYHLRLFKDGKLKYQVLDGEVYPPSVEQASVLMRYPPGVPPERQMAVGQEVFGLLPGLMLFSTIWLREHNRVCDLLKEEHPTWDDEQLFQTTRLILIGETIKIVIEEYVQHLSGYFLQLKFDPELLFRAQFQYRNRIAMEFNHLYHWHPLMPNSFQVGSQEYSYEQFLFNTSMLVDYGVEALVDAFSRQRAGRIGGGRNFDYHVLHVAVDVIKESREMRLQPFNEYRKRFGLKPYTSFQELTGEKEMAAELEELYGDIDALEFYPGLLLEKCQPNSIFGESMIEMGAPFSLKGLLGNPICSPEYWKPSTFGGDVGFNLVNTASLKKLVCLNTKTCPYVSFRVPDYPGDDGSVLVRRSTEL
In short: (§1)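 J774 murine macrophages pretreated 15 min with compound (10 µM; lower concentrations 0.01–1 µM where needed), then incubated 30 min at 37 °C with 15 µM arachidonic acid; supernatant PGE2 measured by RIA. Triplicate wells, mean of three experiments of percent inhibition versus control; IC50 by sigmoidal fit.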

[2] = system: J774; assay: Selectivity index, ratio of IC50 for COX-1 to IC50 for COX-2 in mouse J774 cells; format: cell-based
In short: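 J774 macrophages stimulated 24 h with E. coli LPS (10 µg/mL) to induce COX-2, with or without compound (0.01–10 µM); supernatant PGE2 by RIA. Triplicate wells, three experiments, percent inhibition versus control, IC50 by sigmoidal fit; selectivity as COX-1/COX-2 IC50 ratio.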

[3] = biological target: T2, Prostaglandin G/H synthase 1 (Mus musculus, UniProt P22437); assay: Inhibition of COX-1 in mouse J774 cells using arachidonic acid as substrate assessed as inhibition of prostaglandin E2 production preincubated for 15 mins followed by substrate addition measured after 30 mins by RIA; format: cell-based; in short: as §1
T2 sequence (P22437 whole entry): T1 sequence (whole entry)

[4] = biological target: T3, Prostaglandin G/H synthase 2 (Mus musculus) (UniProt Q05769); assay: Inhibition of LPS-induced COX-2 in mouse J774 cells using arachidonic acid as substrate assessed as inhibition of prostaglandin E2 production at 10 uM preincubated for 15 mins followed by substrate addition measured after 30 mins by RIA; format: cell-based
T3 sequence (whole entry): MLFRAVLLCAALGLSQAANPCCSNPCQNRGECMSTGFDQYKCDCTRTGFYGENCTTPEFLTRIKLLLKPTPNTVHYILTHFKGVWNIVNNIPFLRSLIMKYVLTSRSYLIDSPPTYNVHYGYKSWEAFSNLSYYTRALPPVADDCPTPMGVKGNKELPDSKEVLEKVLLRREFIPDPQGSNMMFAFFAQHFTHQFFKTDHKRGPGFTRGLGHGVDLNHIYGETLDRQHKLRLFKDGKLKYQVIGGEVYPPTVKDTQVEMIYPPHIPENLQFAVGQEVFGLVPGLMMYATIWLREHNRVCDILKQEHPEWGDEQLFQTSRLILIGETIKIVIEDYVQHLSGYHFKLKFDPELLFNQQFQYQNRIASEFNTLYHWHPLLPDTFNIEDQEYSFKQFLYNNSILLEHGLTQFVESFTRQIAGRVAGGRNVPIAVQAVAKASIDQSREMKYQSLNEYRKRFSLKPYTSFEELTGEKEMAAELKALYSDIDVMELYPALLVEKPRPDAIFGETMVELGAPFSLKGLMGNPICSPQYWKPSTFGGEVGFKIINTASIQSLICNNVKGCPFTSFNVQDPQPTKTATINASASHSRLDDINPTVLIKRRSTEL

[5] = biological target: T4, Prostaglandin G/H synthase 2 (Mus musculus, UniProt Q05769); assay: Inhibition of LPS-induced COX-2 in mouse J774 cells using arachidonic acid as substrate assessed as inhibition of prostaglandin E2 production preincubated for 15 mins followed by substrate addition measured after 30 mins by RIA; format: cell-based
T4 sequence (Q05769 whole entry): T3 sequence (whole entry)

[6] = Metabolic stability in Sprague-Dawley rat plasma assessed as compound remaining after 60 mins by LC-MS/MS analysis; format: ADME, cell-free; conditions: read-out: Stability
In short: (§2)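 Compound (12 µL of 1 mM DMSO solution into 588 µL medium) incubated in PBS pH 7.4, pepsin-free SGF pH 1.5, or EDTA rat plasma. Aliquots taken at 0, 30, 60, 120 min and quenched with ice-cold acetonitrile containing internal standard; parent remaining as percent.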

[7] = Stability of the compound in phosphate buffer saline assessed as compound remaining at pH 7.4 after 120 mins by LC-MS/MS analysis; format: physicochemical; conditions: read-out: Stability; in short: as §2
[8] = Stability of the compound in phosphate buffer saline assessed as compound remaining at pH 7.4 after 60 mins by LC-MS/MS analysis; format: physicochemical; conditions: read-out: Stability
In short: (§3)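 1 mM DMSO stock added to 0.01 M PBS (pH 7.4) or 0.05 M simulated gastric fluid without pepsin (pH 1.5 with HCl); incubated in hybridisation oven; aliquots at 0, 30, 60, 120 min quenched with ice-cold acetonitrile containing internal standard; parent remaining (%) measured.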

[9] = Stability of the compound in phosphate buffer saline assessed as compound remaining at pH 7.4 after 30 mins by LC-MS/MS analysis; format: physicochemical; conditions: read-out: Stability; in short: as §3
[10] = Stability of the compound in simulated gastric fluid assessed as compound remaining at pH 1.5 after 30 mins by LC-MS/MS analysis; format: physicochemical; conditions: read-out: Stability; in short: as §3
[11] = Solubility of the compound in simulated gastric fluid at pH 1.5 after 90 mins by HPLC analysis; format: ADME
In short: (§4)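 DMSO stock (20 mM) diluted 2 µL into 198 µL PBS 0.01 M pH 7.4 or pepsin-free SGF 0.05 M pH 1.5, duplicate wells, shaken 90 min at 300 rpm. Filtrates analysed by HPLC with photodiode-array detection against seven-point standards (1–200 µM).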

[12] = Metabolic stability in Sprague-Dawley rat plasma assessed as compound remaining after 120 mins by LC-MS/MS analysis; format: ADME, cell-free; conditions: read-out: Stability; in short: as §2
[13] = Stability of the compound in simulated gastric fluid assessed as compound remaining at pH 1.5 after 120 mins by LC-MS/MS analysis; format: physicochemical; conditions: read-out: Stability; in short: as §3
[14] = Metabolic stability in Sprague-Dawley rat plasma assessed as compound remaining after 30 mins by LC-MS/MS analysis; format: ADME, cell-free; conditions: read-out: Stability; in short: as §2
[15] = Stability of the compound in simulated gastric fluid assessed as compound remaining at pH 1.5 after 60 mins by LC-MS/MS analysis; format: physicochemical; conditions: read-out: Stability; in short: as §3
[16] = system: Mus musculus; assay: Analgesic activity in Swiss albino mouse assessed as reduction of acetic acid-induced writhing at 20 mg/kg, po measured every 10 mins after 5 mins of administration relative to control; format: functional; set-up: scale not given: the % may be the effect or the level left
In short: (§5)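 Male Swiss albino mice (23–25 g), compound given orally in CMC vehicle; writhing induced by 0.6% acetic acid (10 mL/kg) ip. Stretching movements counted for 10 min, starting 5 min after administration; percent reduction versus CMC-treated animals.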

[17] = system: Thoracic aorta; assay: Ex vivo vasorelaxant activity in Wistar rat endothelium thoracic aortic ring assessed as reduction of KCl-induced contraction at 0.001 uM to 10 uM relative to control; format: functional
In short: (§6)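 Endothelium-denuded thoracic aortic rings from male Wistar rats (250–350 g) in oxygenated Tyrode-type buffer at 37 °C, isometric tension recording. Rings precontracted with 30 mM KCl, then 3-fold increasing compound concentrations (1 nM–10 µM) added, also with 1 µM ODQ preincubated. Emax as % of KCl tone; pIC50; mean ± SE of 6–10 experiments.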

[18] = system: Mus musculus; assay: Analgesic activity in Swiss albino mouse assessed as reduction of acetic acid-induced writhing at 10 mg/kg, po measured every 10 mins after 5 mins of administration relative to control; format: functional; set-up: scale not given: the % may be the effect or the level left; in short: as §5
[19] = system: Thoracic aorta; assay: Ex vivo vasorelaxant activity in Wistar rat endothelium thoracic aortic ring assessed as reduction of KCl-induced contraction in presence of guanylate cyclase inhibitor ODQ; format: functional; in short: as §6
[20] = system: Mus musculus; assay: Analgesic activity in po dosed Swiss albino mouse assessed as reduction of acetic acid-induced writhing measured every 10 mins after 5 mins of administration; format: functional, organism-based; in short: as §5
[21] = system: Mus musculus; assay: Analgesic activity in Swiss albino mouse assessed as reduction of acetic acid-induced writhing at 40 mg/kg, po measured every 10 mins after 5 mins of administration relative to control; format: functional; set-up: scale not given: the % may be the effect or the level left; in short: as §5
[22] = Solubility of the compound in phosphate buffer saline at pH 7.4 after 90 mins by HPLC analysis; format: physicochemical; in short: as §4

SMILES	inhibition [1] [%]	Ratio IC50 [2]	IC50 [3] [µM]	inhibition [4] [%]	IC50 [5] [µM]	Activity [16] [%]	Activity [20]	Activity [21] [%]	also measured
Cc1c(CC(=O)NCCCO)cc(-c2ccc(S(C)(=O)=O)cc2)n1-c1ccc(F)cc1	21	> 147	> 10	100	–	–	–	–	–
Cc1c(CC(=O)NC(CO)C(=O)O)cc(-c2ccc(S(C)(=O)=O)cc2)n1-c1cccc(F)c1 (racemic)	23	> 167	> 10	100	0.068	–	–	–	–
Cc1c(CC(=O)OCCO[N+](=O)[O-])cc(-c2ccc(S(C)(=O)=O)cc2)n1-c1cccc(F)c1	–	–	–	–	–	–	–	–	remaining at 1 h [6]: 0%; remaining at 2 h [7]: 0.15%; remaining at 1 h [8]: 53.6%; remaining at 0.5 h [9]: 74.1%; remaining at 0.5 h [10]: 80.2%; solubility at 1.5 h [11]: < 1 µM; remaining at 2 h [12]: 0%; remaining at 2 h [13]: 42.8%; remaining at 0.5 h [14]: 0%; remaining at 1 h [15]: 65.7%
Cc1c(CC(=O)NC(CCO)C(=O)O)cc(-c2ccc(S(C)(=O)=O)cc2)n1-c1cccc(F)c1 (racemic)	16	> 10	> 10	79	–	–	–	–	–
Cc1c(CC(=O)NC(CCO)C(=O)O)cc(-c2ccc(S(C)(=O)=O)cc2)n1-c1ccc(F)cc1 (racemic)	19	> 16	> 10	89	–	–	–	–	–
Cc1c(CC(=O)NCCCO)cc(-c2ccc(S(C)(=O)=O)cc2)n1-c1cccc(F)c1	17	> 222	> 10	100	0.045	–	–	–	–
Cc1c(CC(=O)NC(CO[N+](=O)[O-])C(=O)O)cc(-c2ccc(S(C)(=O)=O)cc2)n1-c1ccc(F)cc1 (configuration not stated)	0	> 32	> 10	100	0.31	29	Dose-dependent effect	50	Emax [17]: 25%; Activity [18]: 0%; solubility at 1.5 h [11]: 112 µM (≈ 58.2 µg/mL); Activity [19]: inactive; solubility at 1.5 h [22]: 90.5 µM (≈ 47 µg/mL)
Cc1c(CC(=O)NC(CO)C(=O)O)cc(-c2ccc(S(C)(=O)=O)cc2)n1-c1ccc(F)cc1 (racemic)	23	> 62.5	> 10	100	0.16	59	Dose-dependent effect	60	Activity [18]: 27%
Cc1c(CC(=O)NC(CCO[N+](=O)[O-])C(=O)O)cc(-c2ccc(S(C)(=O)=O)cc2)n1-c1cccc(F)c1 (racemic)	27	> 6	> 10	43	–	10	Dose-dependent effect	23	Emax [17]: 25%; Activity [19]: inactive
Cc1c(CC(=O)NC(CO[N+](=O)[O-])C(=O)O)cc(-c2ccc(S(C)(=O)=O)cc2)n1-c1cccc(F)c1 (racemic)	0	> 71	> 10	100	0.14	47	Dose-dependent effect	50	remaining at 1 h [6]: 57.1%; remaining at 2 h [7]: 37.5%; Emax [17]: 18%; remaining at 1 h [8]: 50%; remaining at 0.5 h [9]: 75%; remaining at 0.5 h [10]: 100%; Activity [18]: 12%; remaining at 2 h [12]: 28.6%; Activity [19]: inactive; remaining at 2 h [13]: 87.5%; remaining at 0.5 h [14]: 71.4%; remaining at 1 h [15]: 93.8%
Cc1c(CC(=O)NCCO)cc(-c2ccc(S(C)(=O)=O)cc2)n1-c1cccc(F)c1	0	> 34	> 10	95	–	–	–	–	–
